Calls of active or inactive are those of the source. The calls are words filed in the database; no cut-off is given here.
What was measured:
BV-2 [1] = test: Antiinflammatory activity in LPS-induced mouse BV2 cells assessed as inhibition of TNF-alpha mRNA expression level preincubated for 3 hrs followed by LPS stimulation measured after 6 hrs by qRT-PCR analysis
BV-2 [2] = test: Antiinflammatory activity in […] BV2 cells assessed as inhibition of LPS-induced NO production preincubated for 3 hrs followed by LPS stimulation measured after 24 hrs by Griess assay; assay type: functional, cell-based
Method in brief: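 BV2 cells pretreated with compound for 3 h, then LPS (1 μg/mL) for 24 h. Nitrite in conditioned medium taken as NO indicator. Supernatant mixed 1:1 with Griess reagent (0.1% N-(1-naphthyl)ethylenediamine, 1% sulfanilamide in 5% phosphoric acid), 10 min at room temperature. A540 read. Concentration from a sodium nitrite standard curve made in phenol red-free DMEM. IC50 reported.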

BV-2 [3] = test: Antiinflammatory activity in LPS-induced […] BV2 cells assessed as inhibition of IL-6 mRNA expression level preincubated for 3 hrs followed by LPS stimulation measured after 6 hrs by qRT-PCR analysis; assay type: functional, cell-based
Method in brief: (§1)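 BV2 microglia in DMEM with 10% heat-inactivated FBS, penicillin/streptomycin and 2 mM L-glutamine, 37 °C, 5% CO2. Cells incubated with compound for 3 h, then LPS (1 μg/mL) for 6 h. Il1b, Il6 and Tnf mRNA measured by RT-qPCR with GAPDH as endogenous control. Relative expression by comparative Ct (2−ΔΔCt). Mean of three independent experiments.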

BV-2 [4] = test: Cytotoxicity against […] BV2 cells assessed as reduction in cell viability up to 40 uM after 24 hrs by MTT assay; assay type: cell-based; conditions: bv-2, 24 h
Method in brief: (§2)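 BV2 cells (1 × 10^5 cells/well) exposed to compound for 24 h, at concentrations up to 80 μM. MTT added to 0.5 mg/mL final for 3 h. Formazan dissolved in acidic 2-propanol and read at 540 nm. Untreated cells set as 100% viability.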

BV-2 [5] = test: Inhibition of COX2 protein expression level in LPS-induced […] BV2 cells preincubated for 3 hrs followed by LPS stimulation measured after 24 hrs by Western blot analysis; assay type: functional, cell-based
Method in brief: (§3)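 BV2 cells pretreated 3 h with compound, then LPS (1 μg/mL) for 24 h. Cells lysed in 20 mM Tris-HCl pH 7.4 with protease inhibitors. Protein quantified by Lowry. Equal protein run on 7.5% and 12% SDS-PAGE, transferred to nitrocellulose and probed with anti-iNOS, anti-COX-2 and anti-actin antibodies, ECL detection.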

BV-2 [6] = test: Cytotoxicity against […] BV2 cells assessed as reduction in cell viability up to 80 uM after 24 hrs by MTT assay; assay type: cell-based; conditions: bv-2, 24 h
Method in brief: as §2

BV-2 [7] = test: Antiinflammatory activity in LPS-induced […] BV2 cells assessed as inhibition of IL-1beta mRNA expression level preincubated for 3 hrs followed by LPS stimulation measured after 6 hrs by qRT-PCR analysis; assay type: functional, cell-based
Method in brief: as §1

BV-2 [8] = test: Antiinflammatory activity in […] BV2 cells assessed as inhibition of LPS-induced PGE2 production preincubated for 3 hrs followed by LPS stimulation measured after 24 hrs by ELISA; assay type: functional, cell-based
Method in brief: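 Pretreatment of BV2 cells with compound for 3 h, then LPS (1 μg/mL) stimulation for 24 h. PGE2 in culture medium measured by ELISA/enzyme immunoassay kit.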

BV-2 [9] = test: Inhibition of iNOS protein expression level in LPS-induced […] BV2 cells preincubated for 3 hrs followed by LPS stimulation measured after 24 hrs by Western blot analysis; assay type: functional, cell-based
Method in brief: as §3

IC50 (BV-2 [2]; Mus musculus) [µM] | SMILES | inhibition (BV-2 [1]) | inhibition (BV-2 [3]) | Activity (BV-2 [4]) | inhibition (BV-2 [5]) | Activity (BV-2 [6]) | inhibition (BV-2 [7]) | inhibition (BV-2 [8]) | inhibition (BV-2 [9]) | inhibition (BV-2 [2])
15 | CCCCCCCC[C@H](O)c1cc(OC)c(CO)c(=O)o1 | Dose-dependent effect | Dose-dependent effect | Non-Toxic | Dose-dependent effect | Toxic | Dose-dependent effect | Dose-dependent effect | Dose-dependent effect | –
– | COc1cc([C@@H](O)CCCCCC[C@@H](C)O)oc(=O)c1CO | – | – | – | – | – | – | – | – | inactive

From ChEMBL document CHEMBL4251717, “Bioactive α-Pyrone Derivatives from the Endolichenic Fungus Dothideomycetes sp. EL003334” (J Nat Prod, 2018)
